In ChEMBL document CHEMBL1154745, “Synthesis and biological evaluation of N-aryl-1,4-dihydropyridines as novel antidyslipidemic and antioxidant agents” (2010):

What was measured:
Rattus norvegicus [1] = assay: Antidyslipidemic activity against triton-induced hyperlipidemia in Charles Foster rat assessed as reduction in plasma phospholipid level at 100 mg/kg, po after 18 hrs relative to control; type: functional; parameters: scale not given: the % may be the effect or the level left
In short: (§1)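 Adult male Charles Foster rats (200–225 g) were given Triton WR-1339 400 mg/kg i.p. Test agent was suspended in 0.2% w/v gum acacia in water and dosed orally at the same time. There were five rats per group, and controls received vehicle. At 18 h, retro-orbital blood was taken into EDTA and centrifuged at 2500g, 4 °C, 10 min. Plasma was diluted 1:3 in saline, and lipids were measured by standard enzymatic kits.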

Rattus norvegicus [2] = assay: Antidyslipidemic activity against triton-induced hyperlipidemia in Charles Foster rat assessed as reduction in plasma triglyceride level at 100 mg/kg, po after 18 hrs relative to control; type: functional; parameters: scale not given: the % may be the effect or the level left; in short: as §1
Rattus norvegicus [3] = assay: Antidyslipidemic activity against triton-induced inhibition of post heparin lipolytic activity in Charles Foster rat at 100 mg/kg, po after 18 hrs; type: functional; parameters: scale not given: the % may be the effect or the level left
In short: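 Triton WR-1339 hyperlipidemia model in male Charles Foster rats (200–225 g): 400 mg/kg i.p. triton plus oral test agent in gum acacia suspension, with five rats per group. After 18 h, post-heparin lipolytic activity was determined by the Wing and Robinson method on plasma, using spectrophotometry and an auto-analyzer.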

[4] = Antioxidant activity assessed as superoxide radical scavenging activity at 100 ug/ml; type: functional
In short: (§2)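 Superoxide was generated enzymatically by xanthine with xanthine oxidase (0.04 U) and nitroblue tetrazolium in 100 mM phosphate buffer, pH 8.2, with or without test agent. Mixtures were incubated at 37 °C for 30 min and stopped with glacial acetic acid. Formazan formation was measured spectrophotometrically.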

[5] = Antioxidant activity assessed as superoxide radical scavenging activity at 200 ug/ml; type: functional; in short: as §2
[6] = Antioxidant activity assessed as inhibition of microsomal lipid peroxidation at 100 ug/mL; type: functional; parameters: scale not given: the % may be the effect or the level left
In short: (§3)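 Inhibition of lipid peroxidation in microsomal fractions, sonicated in phosphate buffer, was read out as nmol MDA formed/h/mg protein.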

[7] = Antioxidant activity assessed as inhibition of microsomal lipid peroxidation at 200 ug/mL; type: functional; parameters: scale not given: the % may be the effect or the level left; in short: as §3
[8] = Antioxidant activity assessed as hydroxyl radical scavenging activity at 100 ug/ml; type: functional
[9] = Antioxidant activity assessed as hydroxyl radical scavenging activity at 200 ug/ml; type: functional
Rattus norvegicus [10] = assay: Antidyslipidemic activity against triton-induced hyperlipidemia in Charles Foster rat assessed as reduction in total cholesterol level at 100 mg/kg, po after 18 hrs relative to control

Structure (SMILES) | Activity (Rattus norvegicus [1]) | Activity (Rattus norvegicus [2]) | Activity (Rattus norvegicus [3]) | Activity [4] | Activity [5] | Activity [6] | Activity [7] | Activity [8] | Activity [9] | total cholesterol lowering (Rattus norvegicus [10])
CC1=C(C(=O)OC(C)(C)C)C(c2ccccc2)C=CN1c1ccc(Cl)cc1 (centres undefined) | 13.5% | 11.5% | 8.9% | -24.5% | -48% | -18.5% | -26.6% | -19.2% | -34.6% | 15.5%
CCOC(=O)C1=C(C)N(c2ccc(F)cc2)C=CC1c1ccccc1 (centres undefined) | 15.3% | 13.6% | 8.1% | -25.7% | -42.5% | -28.5% | -35.8% | -10.9% | -25.5% | 17%
CCOC(=O)C1=C(C)N(c2ccc(Cl)cc2)C=CC1c1ccccc1 (centres undefined) | 16.5% | 9.8% | 8.3% | -19.1% | -37.4% | – | -34.4% | -20.8% | -31.1% | 16%
CCOC(=O)C1=C(C)N(c2ccc(Br)cc2)C=CC1c1ccccc1 (centres undefined) | 12.5% | 12.1% | 12% | -18.7% | -28.4% | -20.7% | -32.1% | -14.8% | -35.7% | 18.3%
CC1=C(C(=O)OC(C)(C)C)C(c2ccccc2)C=CN1c1ccccc1 (centres undefined) | 12.8% | 11% | 8.4% | -30.7% | -52.9% | -35.7% | -42.1% | -23.1% | -37.1% | 11.5%
Oc1ncnc2[nH]ncc12 | – | – | – | -66.4% | -77.5% | – | – | – | – | –
COC(=O)C1=C(C)N(c2ccc(OC)cc2)C=C(C)C1c1ccccc1 (centres undefined) | 15.3% | 20.7% | 14.7% | -19.8% | -34.7% | -14.7% | -28.9% | -13.9% | -22.6% | 15%
COC(=O)C1=C(C)N(c2ccccc2)C=CC1c1ccccc1 (centres undefined) | 21.3% | 18.7% | 10.9% | -25.9% | -43% | -21.5% | -37.3% | -26.9% | -23% | 24.8%
CCOC(=O)C1=C(C)N(c2ccc(C)cc2)C=CC1c1ccccc1 (centres undefined) | 23.7% | 21.2% | 24.9% | -22.9% | -35.8% | -23.5% | -38.4% | -20.7% | -32.7% | 18.7%
COC(=O)C1=C(C)N(c2ccccc2)C=C(C)C1c1ccccc1 (centres undefined) | 11% | 8.1% | 8.4% | -21.1% | -48% | -22.7% | -37.4% | -14.1% | -33.1% | 11%
Cc1c(C)c2c(c(C)c1O)CC[C@@](C)(CCC[C@H](C)CCC[C@H](C)CCCC(C)C)O2 | – | – | – | – | – | -43.9% | -52.1% | – | – | –
CCOC(=O)C1=C(C)N(c2ccccc2)C=CC1c1ccccc1 (centres undefined) | 28.5% | 25.3% | 16.3% | -21.5% | -34% | -19.9% | -37.1% | -13.8% | -29.3% | 21.9%
OC[C@@H](O)[C@@H](O)[C@H](O)[C@H](O)CO | – | – | – | – | – | – | – | -31.2% | -44.5% | –
COC(=O)C1=C(C)N(c2cccc(Cl)c2)C=C(C)C1c1ccccc1 (centres undefined) | 13.4% | 8.9% | 13.9% | -21.3% | -35.3% | -16.2% | -22.8% | -12% | -23% | 12.2%
COC(=O)C1=C(C)N(c2cccc(C)c2C)C=C(C)C1c1ccccc1 (centres undefined) | 23.9% | 25.7% | 23.7% | -23.6% | -32.2% | -22.7% | -33.1% | -19.7% | -29.3% | 24.1%
Cc1ccc(C)c(OCCCC(C)(C)C(=O)O)c1 [GEMFIBROZIL] | 39.1% | 36.1% | 34.2% | – | – | – | – | – | – | 37.1%
CCOC(=O)C1=C(C)N(c2ccccc2)C=CC1c1ccccc1[N+](=O)[O-] (centres undefined) | 5.7% | 10.5% | 12.3% | -20.6% | -33.6% | -19.2% | -25.1% | -11.5% | -26.9% | 14%
COC(=O)C1=C(C)N(c2ccccc2)C=CC1c1ccc(OC)cc1 (centres undefined) | 18.7% | 18.7% | 9.8% | -29.8% | -44.8% | -17.6% | -30.3% | -18.3% | -27.7% | 18.1%
